# A selection: hits, their analogues and other compounds. The true share with any hit is near 4.9%.
# STAT1 act-1 – increases IFN-gamma driven STAT1 reporter signal. NIH 3T3 STAT1-luciferase reporter, luminescence; 100% = IFN-gamma alone, no compound. activation (% of control), % at 5.5 µM. 2.6% of 200,000 active. AID 932;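 active = activation above the screen-wide mean activation plus 3 SD, cut at about 130% in these data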;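 note: raw ratio to IFN-gamma control signal so 100% means no change and 0% no light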
# STAT3 blocker – inhibitors of IL-6 induced STAT3 signaling. U3A cells, IL-6 STAT3-luciferase reporter, luminescence; host cell line lacks STAT1. inhibition, % at 5.5 µM. 0.89% of 190,000 active;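 active = inhibition above the mean inhibition across all screened compounds plus 3 SD, cut at about 44% in these data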;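 note: 0% = DMSO only wells and 100% = 100 µM nifuroxazide control wells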
# STAT3 act-1 – increases IL-6 driven STAT3 reporter signal; U3A cells, IL-6 STAT3-luciferase reporter, luminescence; 100% = signal with IL-6 EC80 alone; activation (% of control), % at 5.6 µM; 0.91% of 190,000 active;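 active = activation above the screen-wide mean of compound activation plus 3 SD, cut at about 130% in these data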;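 note: 0% = background luminescence of wells with medium and substrate only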
#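 Material: STAT1-lacking human U3A cells, STAT3 luciferase reporter | Benchmarks: IL-6-only wells as 100% reference | Probe or stimulus: IL-6 (33 ng/mL) | Timing: Compound 1 h, then IL-6 6 h at 37 °C | Detection: Luminescence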
# FLuc inhib CS – Photinus pyralis luciferase inhibition counter-screen. P08659. ATPLite firefly luciferase biochemical luminescence, 10 min. inhibition, % at 10 µM. 1.5% of 200,000 active. AID 1006;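 active = inhibition above about 50% when tested at 10 µM, limit read from the data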
# Target sequence (P08659 whole entry, looked up): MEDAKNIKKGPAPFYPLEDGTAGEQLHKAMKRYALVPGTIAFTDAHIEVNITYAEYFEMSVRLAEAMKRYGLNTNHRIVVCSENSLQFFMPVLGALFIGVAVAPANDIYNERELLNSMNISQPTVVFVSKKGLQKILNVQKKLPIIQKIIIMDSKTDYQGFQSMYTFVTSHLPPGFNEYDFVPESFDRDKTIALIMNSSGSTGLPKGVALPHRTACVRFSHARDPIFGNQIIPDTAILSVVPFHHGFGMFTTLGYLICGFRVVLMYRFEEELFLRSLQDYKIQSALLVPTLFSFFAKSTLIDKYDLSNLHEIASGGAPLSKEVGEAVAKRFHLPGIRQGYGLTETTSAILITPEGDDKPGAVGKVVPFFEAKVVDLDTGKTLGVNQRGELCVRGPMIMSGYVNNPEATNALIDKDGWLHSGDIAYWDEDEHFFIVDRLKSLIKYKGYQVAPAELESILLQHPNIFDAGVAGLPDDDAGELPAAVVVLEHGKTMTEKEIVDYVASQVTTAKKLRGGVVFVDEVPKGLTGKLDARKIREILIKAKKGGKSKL
# FLuc stim CS – affects firefly luciferase, flagging false hits in luciferase stimulation screens | AID 1027 | activation factor at 10 µM | P08659 | 200,000 tested, under 10 active | ATPlite luciferase biochemical, luminescence, 10 min; 0 = ATP-free wells, 1 = DMSO control;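 active = luciferase activation factor, scaled between plate controls, of at least 2 with compound at 10 µM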
#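 Assay system: Luciferase/luciferin detection reagent, cell-free biochemical luciferase assay / Read-out: luciferase activation / Benchmarks: No-ATP low control, compound-free enzyme-plus-ATP high control / Medium: PBS buffer for ATP / Detection: luminescence measurement of luciferase light output / Schedule: 10 min at ambient temperature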
# STAT1 inh – reduces IFN-gamma driven STAT1 reporter signal; NIH 3T3 STAT1-luciferase reporter, luminescence; inhibition, % at 5.5 µM; 0.35% of 200,000 active;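 active = inhibition above a set limit, the mean inhibition across all tested compounds plus 3 SD, cut at about 34% in these data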;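 note: 0% = IFN-gamma with DMSO and 100% = IFN-gamma with 300 µM nifuroxazide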
# STAT3 act-2 – confirmation of STAT3 signaling activators; shares compounds with STAT3 act-1; U3A STAT3-luciferase reporter, IL-6 potentiation, luminescence; U3A cells lack STAT1; 100 means same as IL-6 alone; potentiation (% of control), % at 5.7 µM; 64% of 1,200 active; AID 1267;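 active = percent activation of the STAT3 luciferase reporter above a set limit taken from the earlier primary screen, cut at about 130% in these data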;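 note: 0% = background signal of medium plus substrate and 100% = median of IL-6 with DMSO wells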
# NFkB act 2 – counter-screen for STAT3 activators: NF-kappaB activation. shares compounds with STAT3 act-1. human cells, NF-kappaB reporter activation. activation (% of control), % at 5.7 µM. 11% of 1,200 active. AID 1309; in the data active = activation above about 120%;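 note: reporter induced by TNF-alpha stimulation; 100% = median of stimulated DMSO wells and 0% = no signal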
# STAT1 act-2 – activates STAT1, counter-screen to STAT3 activators; activation (% of control), % at 5.7 µM; 13% of 1,200 active; AID 1318; NIH 3T3 STAT1-luciferase reporter, IFN-gamma, luminescence; shares compounds with STAT3 act-1;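 active = activation above the solvent-only control well mean plus 3 SD, set per screening run, cut at about 120% in these data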;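 note: 100% = IFN-gamma with DMSO median signal so 100% means no change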
# An asterisk follows results filed as active; x = no result shown.
SMILES,STAT1 act-1,STAT3 blocker,STAT3 act-1,FLuc inhib CS,FLuc stim CS,STAT1 inh,STAT3 act-2,NFkB act 2,STAT1 act-2
CCOC(=O)c1[nH]c2ccccc2c1NC(=O)CC,92,-110,194*,-3,1,9,148*,108,96
CCN1CCN(C(=O)c2cc3c(-c4ccc(Cl)cc4)nn(C)c3s2)CC1,89,-51,152*,-7,1.1,12,134*,97,91
CCC(C(=O)Nc1ccccc1OC)n1c(C(=O)OC)cc2ccsc21 (stereo not given),87,-45,142*,-11,1.1,14,148*,104,87
Cc1ccc(C)c(C(=O)O/N=C(\N)c2ccc(Br)cc2)c1,92,-61,155*,3,1,8,150*,108,102
Cc1ccc(C(=O)c2oc3ccccc3c2N)cc1,117,-50,143*,4,1,-27,119,118,113
Cc1[nH]c2ccccc2c1C1(O)C(=O)N(Cc2ccc3c(c2)OCO3)c2ccccc21 (stereo not given),87,-41,137*,-3,1,14,134*,105,105
O=C(CS(=O)c1ccc(C(F)(F)F)cc1[N+](=O)[O-])Oc1ccccc1 (stereo not given),77,-51,147*,-3,1,26,129,101,72
O=C(C(Sc1ccccc1)c1ccccc1)N1CCOCC1 (stereo not given),98,4,101,-7,1.1,2,x,x,x
COc1ccccc1/C=N/NC(=O)C1=NNC(c2ccccc2)(c2ccccc2)C1,91,-52,149*,-6,1.1,10,120,101,93
Cn1cc(C(=O)Nc2ccc3c(c2)CCC3)cn1,111,-4,102,14,0.9,-12,x,x,x
CCN(Cc1ccccc1)c1ccc(/C=N/N2CCOCC2)cc1,113,-6,107,2,1,-14,x,x,x
COc1ccc(NC(=O)c2sc(SC)nc2N)cc1,124,-35,136*,9,0.9,-25,162*,127*,150*
O=C(Nc1ccccn1)c1ccc(Br)c(S(=O)(=O)N2CCCCC2)c1,99,-10,106,-6,1.1,1,x,x,x
CCOC(=O)c1sc(NC(=O)c2ccco2)nc1C,x,x,x,47,0.5,x,x,x,x
Cc1c(C#N)c2ccccc2n1CC(=O)O,94,-63,159*,x,x,6,161*,102,108
O=C1NN(c2ccccc2)C(=O)/C1=C/c1cccs1,92,-4,100,35,0.6,8,x,x,x
CCCCCC(=O)Nc1nc(C)c(-c2csc(Nc3cc(Cl)ccc3C)n2)s1,89,-5,111,-13,1.1,12,x,x,x
O=C/C(=C\Nc1ccc(Cl)cn1)c1nc2ccccc2o1,94,-40,137*,3,1,12,112,106,97
Cc1ccc(CN=C2NC(=O)C(CC(=O)NCCc3ccccc3)S2)cc1 (stereo not given),103,4,101,-6,1.1,-3,x,x,x
O=C1c2ccccc2C(=O)N1OCc1ccccc1,109,-40,137*,26,0.7,-10,114,103,105
O=C(Nc1cccc(Cl)c1)Nc1ccc2c(c1)OCO2,123,-3,107,13,0.9,-25,x,x,x
Cc1cccc(Nc2nnc(SC/C(O)=C(\C#N)c3nc4ccccc4[nH]3)s2)c1C,87,-63,148*,-6,1.1,16,145*,103,90
